Experimental data as given in ChEMBL document CHEMBL3244384, “3,4-Methylenedioxyphenyl-, isopropylidenedioxyphenyl-, and benzyl-substituted chiral 2-aminosuccinimides and 3-aminopyrrolidines. Stereoselective investigations of potential anti-parkinsonian, antipsychotic, and anticonvulsant activities” (J Med Chem, 1977).
Active and inactive are the calls of the source.

Legend:
[1] = Neurotoxicity in ip dosed albino CD-1 mouse by rotarod test; type: toxicity, organism-based; settings: in vivo
Outline: (§1)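 Male CD-1 mice (20-25 g), groups of 6-12, given ip doses in aqueous solution (1.0 mL/100 g). Neurotoxicity = failure to stay 1 min on a rod turning at 6 rpm. Time of peak central activity found. TD50 and 95% limits by Litchfield-Wilcoxon from at least three points in the 10-90% range.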

Mus musculus [2] = experiment: Neurotoxicity in ip dosed albino CD-1 mouse assessed as time to peak central activity by rotarod test; type: toxicity, organism-based; settings: in vivo; outline: as §1
Mus musculus [3] = experiment: Anticonvulsant activity in ip dosed albino CD-1 mouse assessed as protection from maximal electroshock-induced seizures measured at time of peak effect; type: functional; settings: CD-1, ip
Outline: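 Male CD-1 mice (20-25 g) dosed ip in aqueous solution (1.0 mL/100 g). At time of peak rotarod activity, MES given by corneal electrodes (50-mA ac, 0.2 s). End point: abolition of hindlimb-extensor component.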

[4] = Protective index, ratio of TD50 for neurotoxicity to ED50 for anticonvulsant activity in ip dosed albino CD-1 mouse; type: toxicity, organism-based; settings: in vivo, read-out: Ratio TD50/ED50
Outline: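 Groups of 6-12 male CD-1 mice dosed ip across a range giving at least three points at 10-90% MES protection or rotarod neurotoxicity. ED50 and TD50 by Litchfield-Wilcoxon; PI = TD50/ED50, not calculated when protection is below 50%.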

Mus musculus [5] = experiment: Anticonvulsant activity in ip dosed albino CD-1 mouse assessed as threshold ratio for pentylenetetrazole-induced clonic seizures at 0.5 time TD50 measured at time of peak effect relative to saline-treated control; type: functional
Outline: (§2)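 Male CD-1 mice (20-25 g) given saline or 0.5 TD50 test compound ip. At time of peak activity, pentylenetetrazole (0.5%) infused iv at 0.51 mL/min until minimal (clonic) or maximal (tonic-clonic) seizure. Threshold ratio = mean mg/kg pentylenetetrazole in treated mice ÷ mg/kg in saline mice, with 95% confidence intervals.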

Mus musculus [6] = experiment: Anticonvulsant activity in ip dosed albino CD-1 mouse assessed as threshold ratio for pentylenetetrazole-induced tonic-clonic seizures at 0.5 time TD50 measured at time of peak effect relative to saline-treated control; type: functional; outline: as §2
Mus musculus [7] = experiment: Toxicity in albino CD-1 mouse assessed as twitching at >/= 6.1 mmol/kg, ip; type: organism-based; settings: in vivo
Mus musculus [8] = experiment: Toxicity in albino CD-1 mouse assessed as increased excitability to touch at >/= 6.1 mmol/kg, ip; type: organism-based; settings: in vivo
Mus musculus [9] = experiment: Toxicity in albino CD-1 mouse assessed as occasional clonic seizure-like movements at >/= 6.1 mmol/kg, ip; type: organism-based; settings: in vivo
Mus musculus [10] = experiment: Toxicity in albino CD-1 mouse assessed as loss of righting reflex at >/= 6.1 mmol/kg, ip; type: organism-based; settings: in vivo
Mus musculus [11] = experiment: Toxicity in albino CD-1 mouse assessed as behavioral effect at 2.81 mmol/kg, ip; type: organism-based; settings: in vivo
Mus musculus [12] = experiment: Anti-parkinsonian activity in ip dosed albino CD-1 mouse assessed as inhibition of oxotremorine-induced diarrhea at 0.25 to 1 time TD50 administered 30 mins prior challenge; type: functional, organism-based
Outline: (§3)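 Male CD-1 mice (20-25 g), groups of five, given test compound ip (aqueous, 1.0 mL/100 g) or saline 30 min before oxotremorine 1 mg/kg ip. Tremor intensity scored 0 absent, 1 mild, 2 moderate, 3 severe, summed over five animals; diarrhea and salivation also observed.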

Mus musculus [13] = experiment: Anti-parkinsonian activity in ip dosed albino CD-1 mouse assessed as inhibition of oxotremorine-induced salivation at 0.25 to 1 time TD50 administered 30 mins prior challenge; type: functional, organism-based; outline: as §3
Mus musculus [14] = experiment: Anti-parkinsonian activity in ip dosed albino CD-1 mouse assessed as inhibition of oxotremorine-induced tremor at 0.25 to 1 time TD50 administered 30 mins prior challenge; type: functional, organism-based; outline: as §3
Mus musculus [15] = experiment: Anti-parkinsonian activity in ip dosed albino CD-1 mouse assessed as inhibition of oxotremorine-induced tremor administered 30 mins prior challenge; type: functional, organism-based; outline: as §3
Mus musculus [16] = experiment: Toxicity in albino CD-1 mouse assessed as sedation at >/= 2.68 mmol/kg, ip; type: organism-based; settings: in vivo
Mus musculus [17] = experiment: Toxicity in albino CD-1 mouse assessed as loss of righting reflex at >/= 2.68 mmol/kg, ip; type: organism-based; settings: in vivo
Mus musculus [18] = experiment: Toxicity in albino CD-1 mouse assessed as mortality at >/= 2.68 mmol/kg, ip; type: organism-based; settings: in vivo
Mus musculus [19] = experiment: Toxicity in albino CD-1 mouse assessed as clonic-like seizure activity at >/= 2.68 mmol/kg, ip; type: organism-based; settings: in vivo
[20] = Antagonist activity at acetylcholine receptor (unknown origin); design: species or system Homo sapiens

Row | SMILES | TD50 [1] | Time (Mus musculus [2]) | ED50 (Mus musculus [3]) | selectivity ratio [4] | Ratio (Mus musculus [5]) | Ratio (Mus musculus [6]) | Activity (Mus musculus [7]) | Activity (Mus musculus [8]) | Activity (Mus musculus [9]) | Activity (Mus musculus [10]) | Activity (Mus musculus [11]) | Activity (Mus musculus [12]) | Activity (Mus musculus [13]) | Activity (Mus musculus [14]) | Activity (Mus musculus [15]) | Activity (Mus musculus [16]) | Activity (Mus musculus [17]) | Activity (Mus musculus [18]) | Activity (Mus musculus [19]) | pA2 [20]
1 | CC(=O)N[C@@H]1CC(=O)N(Cc2ccccc2)C1=O | 4760 µmol/kg | 30 min | 1460 µmol/kg | 3.25 | 1.36 | 0.85 | Toxic | Toxic | Toxic | Toxic | – | – | – | – | – | – | – | – | – | –
2 | Cl.N[C@@H]1CC(=O)N(Cc2ccc3c(c2)OCO3)C1=O | 1830 µmol/kg | 15 min | 720 µmol/kg | 2.54 | 1.61 | 1.18 | – | – | – | – | Non-toxic | – | – | – | – | – | – | – | – | –
3 | Cl.N[C@H]1CC(=O)N(c2ccc3c(c2)OCO3)C1=O | 5040 µmol/kg | 45 min | 5040 µmol/kg | – | 1.08 | 0.92 | – | – | – | – | – | Active | Active | inactive | – | – | – | – | – | –
4 | CC(=O)N[C@H]1CC(=O)N(Cc2ccccc2)C1=O | 5280 µmol/kg | 30 min | 1200 µmol/kg | 4.41 | 1.06 | 1.11 | Toxic | Toxic | Toxic | Toxic | – | – | – | – | – | – | – | – | – | –
5 | CCC1(C)CC(=O)NC1=O (stereo not given) [ETHOSUXIMIDE] | 2320 µmol/kg | 5 min | 2320 µmol/kg | – | 1.34 | 1.71 | – | – | – | – | – | – | – | – | – | – | – | – | – | –
6 | O=C1N=C([O-])NC1(c1ccccc1)c1ccccc1.[Na+] [PHENYTOIN SODIUM] | 220 µmol/kg | 45 min | 22 µmol/kg | 10 | 1.07 | 2.08 | – | – | – | – | – | – | – | – | – | – | – | – | – | –
7 | CC1(C)Oc2ccc(N3C(=O)C[C@@H](N)C3=O)cc2O1.Cl | 960 µmol/kg | 15 min | 570 µmol/kg | 1.68 | 1.28 | 1.66 | – | – | – | – | – | inactive | inactive | Active | Dose-dependent effect | Toxic | Toxic | Toxic | Toxic | –
8 | CC1(C)Oc2ccc(N3C(=O)C[C@H](N)C3=O)cc2O1.Cl | 1220 µmol/kg | 30 min | 840 µmol/kg | 1.45 | 1.36 | 1.34 | – | – | – | – | – | inactive | inactive | Active | – | Toxic | Toxic | Toxic | Toxic | –
9 | CCN[C@@H]1CCN(c2ccccc2)C1 | – | – | – | – | – | – | – | – | – | – | – | – | – | – | – | – | – | – | – | 3.5
10 | Cl.N[C@H]1CC(=O)N(Cc2ccc3c(c2)OCO3)C1=O | 2000 µmol/kg | 15 min | 700 µmol/kg | 2.85 | 1.54 | 1.09 | – | – | – | – | Non-toxic | – | – | – | – | – | – | – | – | –
11 | CN1C(=O)OC(C)(C)C1=O [TRIMETHADIONE] | 3980 µmol/kg | 5 min | 3720 µmol/kg | 1.07 | 2.05 | 2.25 | – | – | – | – | – | – | – | – | – | – | – | – | – | –
12 | Cl.N[C@@H]1CC(=O)N(c2ccc3c(c2)OCO3)C1=O | 3330 µmol/kg | 45 min | 3330 µmol/kg | – | 1.03 | 0.75 | – | – | – | – | – | Active | Active | inactive | – | – | – | – | – | –
